Here are results for 14 compounds from ChEMBL document CHEMBL1156749 (Bioorg Med Chem Lett, 2009).

Structures are written as SMILES.

The target in assay [1] is Sodium-dependent dopamine transporter (Rattus norvegicus, UniProt P23977). Nature of the assay: Displacement of [3H]WIN-35428 from DAT in rat brain. Format: tissue-based. The method in brief:
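Radioligand displacement from monoamine transporters in rat brain tissue: [3H]WIN 35,428 for DAT, [3H]citalopram for SERT, [3H]nisoxetine for NET. Test agents were used as oxalate salts, and Ki was derived from displacement. Values are mean ± SEM of three experiments, each run in triplicate.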

For assay [2], the target named is Sodium-dependent serotonin transporter (Rattus norvegicus, UniProt P31652). Nature of the assay: Displacement of [3H]citalopram from SERT in rat brain. Format: tissue-based. A general note: In a radioligand displacement assay an active substance lowers the binding of a labelled ligand.
The target of a further assay is Transporter (Rattus norvegicus, UniProt Q63380). Nature of the assay: Displacement of [3H]nisoxetine from NET in rat brain. Format: tissue-based.
The species entered for assay [3] is Rattus norvegicus. Nature of the assay: Selectivity ratio of Ki for rat DAT to Ki for SERT. The method in brief: (§1)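 Ratio of Ki values from rat brain tissue displacement assays: [3H]WIN 35,428 for DAT, [3H]citalopram for SERT, [3H]nisoxetine for NET. Test agents were oxalate salts. Each Ki is the mean of three experiments run in triplicate.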
The species entered for assay [4] is Rattus norvegicus. Nature of the assay: Selectivity ratio of Ki for rat NET to Ki for DAT. The method in brief: as §1
Assay [5] is filed under the species Rattus norvegicus. Nature of the assay: Selectivity ratio of Ki for rat NET to Ki for SERT. In outline: as §1

Sodium-dependent serotonin transporter, sequence (P31652 whole entry): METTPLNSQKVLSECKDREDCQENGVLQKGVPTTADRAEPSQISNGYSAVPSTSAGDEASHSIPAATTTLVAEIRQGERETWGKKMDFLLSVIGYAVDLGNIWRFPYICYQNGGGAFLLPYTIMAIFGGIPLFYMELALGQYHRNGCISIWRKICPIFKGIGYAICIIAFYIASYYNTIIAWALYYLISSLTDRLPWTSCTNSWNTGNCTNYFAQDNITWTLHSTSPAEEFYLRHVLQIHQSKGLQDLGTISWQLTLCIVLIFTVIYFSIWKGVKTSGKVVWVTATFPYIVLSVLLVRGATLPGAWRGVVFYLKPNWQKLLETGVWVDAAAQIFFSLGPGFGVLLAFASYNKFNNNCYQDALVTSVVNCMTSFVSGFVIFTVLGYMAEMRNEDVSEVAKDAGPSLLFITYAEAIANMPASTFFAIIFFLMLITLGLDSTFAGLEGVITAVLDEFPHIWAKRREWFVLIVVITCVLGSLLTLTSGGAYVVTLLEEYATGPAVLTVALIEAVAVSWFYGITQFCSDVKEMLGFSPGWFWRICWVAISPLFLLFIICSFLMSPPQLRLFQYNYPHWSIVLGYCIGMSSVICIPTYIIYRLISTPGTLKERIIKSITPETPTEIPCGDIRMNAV
Transporter, sequence (Q63380 whole entry): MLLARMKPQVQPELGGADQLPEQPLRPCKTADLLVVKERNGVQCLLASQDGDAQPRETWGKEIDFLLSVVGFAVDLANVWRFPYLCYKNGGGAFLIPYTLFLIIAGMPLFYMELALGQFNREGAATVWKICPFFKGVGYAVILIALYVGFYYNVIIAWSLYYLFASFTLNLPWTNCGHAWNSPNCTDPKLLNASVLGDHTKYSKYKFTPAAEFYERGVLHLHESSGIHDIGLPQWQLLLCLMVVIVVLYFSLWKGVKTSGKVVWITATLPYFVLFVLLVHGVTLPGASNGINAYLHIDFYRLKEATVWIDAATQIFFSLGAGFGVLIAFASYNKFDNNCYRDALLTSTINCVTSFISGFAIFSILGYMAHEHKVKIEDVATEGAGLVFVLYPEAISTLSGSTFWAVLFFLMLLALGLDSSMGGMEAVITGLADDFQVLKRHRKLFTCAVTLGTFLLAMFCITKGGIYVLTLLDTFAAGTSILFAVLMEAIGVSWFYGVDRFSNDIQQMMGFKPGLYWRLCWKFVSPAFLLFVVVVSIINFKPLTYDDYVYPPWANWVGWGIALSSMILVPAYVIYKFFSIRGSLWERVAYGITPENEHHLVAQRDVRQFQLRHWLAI
Sodium-dependent dopamine transporter, sequence (P23977 whole entry): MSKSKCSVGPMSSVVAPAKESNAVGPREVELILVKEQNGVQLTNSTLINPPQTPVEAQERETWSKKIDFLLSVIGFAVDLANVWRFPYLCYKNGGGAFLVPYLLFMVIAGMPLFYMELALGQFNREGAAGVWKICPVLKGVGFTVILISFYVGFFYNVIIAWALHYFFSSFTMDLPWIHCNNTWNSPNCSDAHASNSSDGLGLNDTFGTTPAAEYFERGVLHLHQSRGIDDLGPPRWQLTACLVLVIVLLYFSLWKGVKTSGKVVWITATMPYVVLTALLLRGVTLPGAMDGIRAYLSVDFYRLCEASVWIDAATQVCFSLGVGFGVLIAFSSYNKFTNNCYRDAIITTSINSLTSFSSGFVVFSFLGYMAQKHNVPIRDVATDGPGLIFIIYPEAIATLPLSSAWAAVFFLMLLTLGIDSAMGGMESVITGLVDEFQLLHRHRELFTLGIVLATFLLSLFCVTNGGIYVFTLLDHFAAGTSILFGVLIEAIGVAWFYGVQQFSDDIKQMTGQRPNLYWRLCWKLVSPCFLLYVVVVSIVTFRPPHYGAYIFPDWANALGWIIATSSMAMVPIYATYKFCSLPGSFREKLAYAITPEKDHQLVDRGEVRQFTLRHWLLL

On to `Clc1ccc([C@]2(OCc3ccccc3)C[C@H]3CC[C@@H](C2)N3)cc1`, for which the Ki – broadly, a dissociation constant, usually derived from enzyme kinetics or from competition with a known ligand – was found to be 172 nM in assay [1], 65 nM in assay [2] and 1720 nM on Transporter. Besides, the Ratio in the assay filed under Rattus norvegicus [3] stood at 2.7; in the assay filed under Rattus norvegicus [4], 10; in the assay listed under Rattus norvegicus [5], 26.

Consider `Clc1ccc(CO[C@@]2(c3ccccc3)C[C@H]3CC[C@@H](C2)N3)cc1`, for which the Ki in assay [1] came out at 22 nM; in assay [2] it was 6.1 nM; at Transporter it was 101 nM. Moreover, the Ratio in the assay filed under Rattus norvegicus [3] was found to be 3.6; in the assay listed under Rattus norvegicus [4], 4.6; in the assay filed under Rattus norvegicus [5] it was 17.

Turning to `FC(F)(F)c1ccc([C@]2(OCc3ccccc3)C[C@H]3CC[C@@H](C2)N3)cc1`, the Ki in assay [1] is 1390 nM; in assay [2], 534 nM; at Transporter, 5440 nM. Further, the results for the Ratio in the assay filed under Rattus norvegicus [3], in the assay listed under Rattus norvegicus [4] and in the assay listed under Rattus norvegicus [5] were 2.6, 3.9 and 10, respectively.

As to `Clc1ccc(CO[C@@]2(c3ccccc3)C[C@H]3CC[C@@H](C2)N3)cc1Cl`, the figures for the Ki (in assay [1]; in assay [2]; on Transporter) were 16 nM, 0.061 nM and 996 nM, respectively. Moreover, the Ratio in the assay listed under Rattus norvegicus [3] came out at 258; in the assay filed under Rattus norvegicus [4], 62; in the assay filed under Rattus norvegicus [5], 16300.

As to `Clc1ccc([C@]2(OCc3ccccc3)C[C@H]3CC[C@@H](C2)N3)cc1Cl`, the Ki is 716 nM in assay [1], 62 nM in assay [2] and 1230 nM on Transporter. The Ratio in the assay filed under Rattus norvegicus [3] worked out at 11; in the assay listed under Rattus norvegicus [4], 1.7; in the assay listed under Rattus norvegicus [5], 20.

Regarding `Fc1ccc(C2=CC3CCC(C2)N3)cc1` (centres undefined), the Ki in assay [1] was 1060 nM. Moreover, the Ratio in the assay listed under Rattus norvegicus [3] turned out to be 8.2; in the assay filed under Rattus norvegicus [4], 1.9.

As for `Clc1ccc(CO[C@@]2(c3ccc(Cl)c(Cl)c3)C[C@H]3CC[C@@H](C2)N3)cc1`, the Ratio in the assay filed under Rattus norvegicus [3] was 46; in the assay filed under Rattus norvegicus [4], 5.4; in the assay filed under Rattus norvegicus [5], 246.

In the case of `Clc1ccc(CO[C@@]2(c3ccc(Cl)c(Cl)c3)C[C@H]3CC[C@@H](C2)N3)cc1Cl`, the inhibitory constant (Ki) in assay [1] was 2930 nM; in assay [2], 4.7 nM; at Transporter, 2550 nM. Moreover, the Ratio stood at 601 in the assay listed under Rattus norvegicus [3], 0.87 in the assay filed under Rattus norvegicus [4] and 543 in the assay filed under Rattus norvegicus [5].

Consider `Clc1ccc(C2=CC3CCC(C2)N3)cc1` (centres undefined), for which the Ki in assay [1] worked out at 231 nM; in assay [2], 2.8 nM; at Transporter, 120 nM. Moreover, the results for the Ratio in the assay listed under Rattus norvegicus [3], in the assay listed under Rattus norvegicus [4] and in the assay listed under Rattus norvegicus [5] were 83, 0.52 and 43, respectively.

For `Clc1ccc(CO[C@@]2(c3ccc(Cl)cc3)C[C@H]3CC[C@@H](C2)N3)cc1`, the Ki in assay [1] is 63 nM; in assay [2], 0.1 nM; at Transporter it was 2370 nM. Further, the Ratio was determined as 630 in the assay listed under Rattus norvegicus [3], 38 in the assay filed under Rattus norvegicus [4] and 23700 in the assay listed under Rattus norvegicus [5].

Take `C1=C(c2ccccc2)CC2CCC1N2` (centres undefined): the results for the Ki (in assay [1]; in assay [2]; at Transporter) were 1220 nM, 176 nM and 1290 nM, respectively. Also, the results for the Ratio in the assay listed under Rattus norvegicus [3], in the assay listed under Rattus norvegicus [4] and in the assay filed under Rattus norvegicus [5] were 6.9, 1.1 and 7.3, respectively.

For `c1ccc(CO[C@@]2(c3ccccc3)C[C@H]3CC[C@@H](C2)N3)cc1`, the results for the Ki in assay [1] and in assay [2] were 117 nM and 247 nM, respectively. The Ratio in the assay filed under Rattus norvegicus [3] came to 0.47.

For `Clc1ccc(C2=CC3CCC(C2)N3)cc1Cl` (centres undefined), the Ki in assay [1] is 16 nM; in assay [2], 0.3 nM; at Transporter it was 20 nM. The Ratio in the assay filed under Rattus norvegicus [3] was found to be 53; in the assay filed under Rattus norvegicus [4], 1.3; in the assay filed under Rattus norvegicus [5], 67.

`FC(F)(F)c1ccc(C2=CC3CCC(C2)N3)cc1` (centres undefined): the Ki in assay [1] came to 1490 nM; in assay [2] it was 1.8 nM; at Transporter, 777 nM. Besides, the Ratio in the assay filed under Rattus norvegicus [3] is 830; in the assay listed under Rattus norvegicus [5], 432.
